Measured values from ChEMBL document CHEMBL2380302, “Synthesis of 3-O-propargylated betulinic acid and its 1,2,3-triazoles as potential apoptotic agents” (Eur J Med Chem, 2013).
Activity calls are given as the source filed them. The rule behind the calls is not given here.

What was measured:
[1] = tested on: HL-60; experiment: Ratio of betulinic acid IC50 to compound IC50 for human HL60 cells; format: functional
[2] = tested on: THP-1; experiment: Inhibition of cell invasion in human THP1 cells at 1 to 30 uM after 24 hrs by wound-healing assay; format: functional, cell-based
How it was run: (§1)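 THP-1 monolayers (3×10⁵ cells/mL/well) were scratched with a pipette tip and washed three times with PBS. Test samples were added for 24 h, then fresh medium was added until the control wound healed. Wounds were imaged with a 10× objective at 0 h and 24 h. Migration was quantified as the distance between wound edges.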

[3] = tested on: THP-1; experiment: Inhibition of cell migration in human THP1 cells at 1 to 30 uM after 24 hrs by wound-healing assay; format: functional, cell-based; how it was run: as §1
[4] = tested on: HL-60; experiment: Induction of apoptosis in human HL60 cells assessed as DNA ladder formation at 20 to 30 uM after 24 hrs by DNA agarose gel electrophoresis; format: functional, cell-based
How it was run: (§2)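 DNA fragmentation assay in HL-60 cells (2 × 10⁶ cells/well) or CV-1 cells, treated for 24 h. Cells were lysed in Tris–HCl pH 8.0/NaCl/EDTA/Triton X-100 with proteinase K (200 µg/mL) at 50 °C for 1 h, then DNase-free RNase for 90 min. DNA was phenol:chloroform extracted and ethanol precipitated. Gels were 1% agarose in TAE at 80 V for 1.5 h. Camptothecin (5 µM, 6 h) served as positive control in HL-60.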

[5] = tested on: HL-60; experiment: Induction of apoptosis in human HL60 cells assessed as DNA ladder formation after 24 hrs by DNA agarose gel electrophoresis; format: functional; how it was run: as §2
[6] = tested on: CV-1; experiment: Induction of apoptosis in african green monkey CV1 cells assessed as DNA ladder formation at 10 to 60 uM after 24 hrs by DNA agarose gel electrophoresis; format: cell-based; details: chlorocebus aethiops, cv-1, 24 h; how it was run: as §2
[7] = tested on: HL-60; experiment: Induction of apoptosis in human HL60 cells assessed as change in mitochondrial membrane potential after 24 hrs using rhodamine-123 staining by fluorescence based confocal microscopy analysis; format: functional, cell-based
How it was run: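 HL-60 cells (6 × 10⁴/mL/well) were treated for 24 h. Rhodamine-123 (1 µM) was added in serum-free medium 30 min before the end, in the dark. Cells were then washed and resuspended in PBS. Fluorescence loss was viewed by confocal microscopy with 488 nm laser excitation. Each experiment was done twice.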

[8] = tested on: THP-1; experiment: Inhibition of colony formation in human THP1 cells using crystal violet staining after 24 hrs by clonogenic assay; format: functional, cell-based
How it was run: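 THP-1 cells from log-phase culture were plated at clonogenic dilution. After 24 h they were treated for 24 h, then incubated for at least six potential divisions (colonies >50 cells). Colonies were fixed and stained with 6% glutaraldehyde plus 0.5% crystal violet for 30 min, washed with water and air-dried.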

[9] = tested on: HCT-15; experiment: Cytotoxicity against human HCT15 cells at 10 uM after 48 hrs by SRB assay; format: functional; details: HCT-15, 48 h, read-out: GI
[10] = tested on: SF-295; experiment: Cytotoxicity against human SF295 cells at 10 uM after 48 hrs by SRB assay; format: functional; details: SF-295, 48 h, read-out: GI
[11] = tested on: A549; experiment: Cytotoxicity against human A549 cells at 10 uM after 48 hrs by SRB assay; format: functional; details: A549, 48 h, read-out: GI
[12] = tested on: MCF7; experiment: Cytotoxicity against human MCF7 cells at 10 uM after 48 hrs by SRB assay; format: functional; details: MCF7, 48 h, read-out: GI
[13] = tested on: HEp-2; experiment: Cytotoxicity against human Hep2 cells at 10 uM after 48 hrs by SRB assay; format: functional; details: HEp-2, 48 h, read-out: GI
[14] = tested on: PC-3; experiment: Cytotoxicity against human PC3 cells at 10 uM after 48 hrs by SRB assay; format: functional; details: PC-3, 48 h, read-out: GI
[15] = tested on: DU-145; experiment: Cytotoxicity against human DU145 cells at 10 uM after 48 hrs by SRB assay; format: functional; details: DU-145, 48 h, read-out: GI
[16] = tested on: HL-60; experiment: Cytotoxicity against human HL60 cells at 10 uM after 48 hrs by SRB assay; format: functional; details: HL-60, 48 h, read-out: GI
[17] = tested on: THP-1; experiment: Cytotoxicity against human THP1 cells at 10 uM after 48 hrs by SRB assay; format: functional; details: THP-1, 48 h, read-out: GI
[18] = tested on: HCT-15; experiment: Cytotoxicity against human HCT15 cells at 30 uM after 48 hrs by SRB assay; format: functional; details: HCT-15, 48 h, read-out: GI
[19] = tested on: SF-295; experiment: Cytotoxicity against human SF295 cells at 30 uM after 48 hrs by SRB assay; format: functional; details: SF-295, 48 h, read-out: GI
[20] = tested on: A549; experiment: Cytotoxicity against human A549 cells at 30 uM after 48 hrs by SRB assay; format: functional; details: A549, 48 h, read-out: GI
[21] = tested on: MCF7; experiment: Cytotoxicity against human MCF7 cells at 30 uM after 48 hrs by SRB assay; format: functional; details: MCF7, 48 h, read-out: GI
[22] = tested on: HEp-2; experiment: Cytotoxicity against human Hep2 cells at 30 uM after 48 hrs by SRB assay; format: functional; details: HEp-2, 48 h, read-out: GI
[23] = tested on: PC-3; experiment: Cytotoxicity against human PC3 cells at 30 uM after 48 hrs by SRB assay; format: functional; details: PC-3, 48 h, read-out: GI
[24] = tested on: DU-145; experiment: Cytotoxicity against human DU145 cells at 30 uM after 48 hrs by SRB assay; format: functional; details: DU-145, 48 h, read-out: GI
[25] = tested on: HL-60; experiment: Cytotoxicity against human HL60 cells at 30 uM after 48 hrs by SRB assay; format: functional; details: HL-60, 48 h, read-out: GI
[26] = tested on: THP-1; experiment: Cytotoxicity against human THP1 cells at 30 uM after 48 hrs by SRB assay; format: functional; details: THP-1, 48 h, read-out: GI
[27] = tested on: HCT-15; experiment: Cytotoxicity against human HCT15 cells at 50 uM after 48 hrs by SRB assay; format: functional; details: HCT-15, 48 h, read-out: GI
[28] = tested on: SF-295; experiment: Cytotoxicity against human SF295 cells at 50 uM after 48 hrs by SRB assay; format: functional; details: SF-295, 48 h, read-out: GI
[29] = tested on: A549; experiment: Cytotoxicity against human A549 cells at 50 uM after 48 hrs by SRB assay; format: functional; details: A549, 48 h, read-out: GI
[30] = tested on: MCF7; experiment: Cytotoxicity against human MCF7 cells at 50 uM after 48 hrs by SRB assay; format: functional; details: MCF7, 48 h, read-out: GI
[31] = tested on: HEp-2; experiment: Cytotoxicity against human Hep2 cells at 50 uM after 48 hrs by SRB assay; format: functional; details: HEp-2, 48 h, read-out: GI
[32] = tested on: PC-3; experiment: Cytotoxicity against human PC3 cells at 50 uM after 48 hrs by SRB assay; format: functional; details: PC-3, 48 h, read-out: GI
[33] = tested on: HL-60; experiment: Cytotoxicity against human HL60 cells at 50 uM after 48 hrs by SRB assay; format: functional; details: HL-60, 48 h, read-out: GI
[34] = tested on: DU-145; experiment: Cytotoxicity against human DU145 cells at 50 uM after 48 hrs by SRB assay; format: functional; details: DU-145, 48 h, read-out: GI
[35] = tested on: THP-1; experiment: Cytotoxicity against human THP1 cells at 50 uM after 48 hrs by SRB assay; format: functional; details: THP-1, 48 h, read-out: GI
[36] = tested on: HCT-15; experiment: Cytotoxicity against human HCT15 cells after 48 hrs by SRB assay; format: functional, cell-based; details: HCT-15, 48 h
[37] = tested on: A549; experiment: Cytotoxicity against human A549 cells after 48 hrs by SRB assay; format: functional, cell-based; details: A549, 48 h
[38] = tested on: SF-295; experiment: Cytotoxicity against human SF295 cells after 48 hrs by SRB assay; format: functional, cell-based; details: SF-295, 48 h
[39] = tested on: MCF7; experiment: Cytotoxicity against human MCF7 cells after 48 hrs by SRB assay; format: functional, cell-based; details: MCF7, 48 h
[40] = tested on: HEp-2; experiment: Cytotoxicity against human Hep2 cells after 48 hrs by SRB assay; format: functional, cell-based; details: HEp-2, 48 h
[41] = tested on: PC-3; experiment: Cytotoxicity against human PC3 cells after 48 hrs by SRB assay; format: functional, cell-based; details: PC-3, 48 h
[42] = tested on: DU-145; experiment: Cytotoxicity against human DU145 cells after 48 hrs by SRB assay; format: functional, cell-based; details: DU-145, 48 h
[43] = tested on: HL-60; experiment: Cytotoxicity against human HL60 cells after 48 hrs by SRB assay; format: functional, cell-based; details: HL-60, 48 h
[44] = tested on: THP-1; experiment: Cytotoxicity against human THP1 cells after 48 hrs by SRB assay; format: functional, cell-based; details: THP-1, 48 h

In the case of `C=C(C)[C@@H]1CC[C@]2(C(=O)O)CC[C@]3(C)[C@H](CC[C@@H]4[C@@]5(C)CC[C@H](OCc6cn(-c7cccc8c(O)cccc78)nn6)C(C)(C)[C@@H]5CC[C@]43C)[C@@H]12`, the “Ratio IC50” value [1] is reported as 5, the inhibition [2] is reported as “Active” and the inhibition [3] is reported as “Active”. The Activity [4] was “Active”, the Activity [5] was “Dose-dependent effect” and the MED [5] was 20 µM. The Activity [6] was “Non-toxic”, the Activity [7] was “Dose-dependent effect” and the inhibition [8] was “Dose-dependent effect”. For the same compound, the inhibition of growth at 10 µM [9] was 40%, the inhibition of growth at 10 µM [10] was 18% and the inhibition of growth at 10 µM [11] was 42%. It also gave an inhibition of growth at 10 µM [12] of 51%, an inhibition of growth at 10 µM [13] of 45% and an inhibition of growth at 10 µM [14] of 35%. For the same compound, the inhibition of growth at 10 µM [15] was 38%, the inhibition of growth at 10 µM [16] was 63% and the inhibition of growth at 10 µM [17] was 51%. The inhibition of growth at 30 µM [18] was 64%, the inhibition of growth at 30 µM [19] was 61% and the inhibition of growth at 30 µM [20] was 60%. It also gave an inhibition of growth at 30 µM [21] of 63%, an inhibition of growth at 30 µM [22] of 63% and an inhibition of growth at 30 µM [23] of 61%. It also gave an inhibition of growth at 30 µM [24] of 69%, an inhibition of growth at 30 µM [25] of 95% and an inhibition of growth at 30 µM [26] of 82%. For the same compound, the inhibition of growth at 50 µM [27] was 72%, the inhibition of growth at 50 µM [28] was 87% and the inhibition of growth at 50 µM [29] was 72%. For the same compound, the inhibition of growth at 50 µM [30] was 82%, the inhibition of growth at 50 µM [31] was 74% and the inhibition of growth at 50 µM [32] was 94%. For the same compound, the inhibition of growth at 50 µM [33] was 98%, the inhibition of growth at 50 µM [34] was 86% and the inhibition of growth at 50 µM [35] was 92%. It also gave an IC50 [36] of 15 µM, an IC50 [37] of 16 µM and an IC50 [38] of 25 µM. For the same compound, the IC50 [39] was 9 µM, the IC50 [40] was 13 µM and the IC50 [41] was 16 µM. It also gave an IC50 [42] of 14 µM, an IC50 [43] of 3.5 µM and an IC50 [44] of 8 µM.
